Source: ChEMBL document CHEMBL4680209, “Design, synthesis, and evaluation of new 2-(quinoline-4-yloxy)acetamide-based antituberculosis agents” (Eur J Med Chem, 2020)
Values after ≈ are worked out from the molar mass of the structure shown.

Key:
[1] = system: Mycobacterium tuberculosis; assay: Inhibition of multidrug-resistant Mycobacterium tuberculosis PT2 clinical isolate QcrB assessed as reduction in bacterial growth by resazurin reduction microplate assay
How it was run: (§1)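 REMA in Middlebrook 7H9 with 10% ADC and 5% DMSO. Compounds come from 2 mg/mL DMSO stocks as 10-point 2-fold serial dilutions, with a top concentration of 5–40 µg/mL set by solubility. MIC is the lowest concentration preventing resazurin blue-to-pink conversion. Three independent experiments; the modal or highest value is reported, in µM.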

[2] = system: Mycobacterium tuberculosis; assay: Inhibition of multidrug-resistant Mycobacterium tuberculosis PT20 clinical isolate QcrB assessed as reduction in bacterial growth by resazurin reduction microplate assay; how it was run: as §1
[3] = Ratio of MIC for inhibition of Mycobacterium tuberculosis QcrB T313A mutant to MIC for inhibition of Mycobacterium tuberculosis H37Rv ATCC 27294 QcrB assessed as reduction in bacterial growth
[4] = system: Mycobacterium tuberculosis; assay: Inhibition of multidrug-resistant Mycobacterium tuberculosis PT12 clinical isolate QcrB assessed as reduction in bacterial growth by resazurin reduction microplate assay; how it was run: as §1
[5] = system: Mycobacterium tuberculosis; assay: Inhibition of Mycobacterium tuberculosis QcrB T313A mutant assessed as reduction in bacterial growth by resazurin reduction microplate assay; how it was run: as §1

Row | Compound | MIC [1] [nM] | MIC [2] [nM] | Ratio [3] | MIC [4] [nM] | MIC [5] [µM]
1 | COc1ccc2nc(C)cc(OCC(=O)c3cccc(Cl)c3)c2c1 | 500 (≈ 0.171 µg/mL) | 200 (≈ 0.0684 µg/mL) | > 4 | 900 (≈ 0.308 µg/mL) | 7.3 (≈ 2.5 µg/mL)
2 | COc1ccc2nc(C)cc(OCc3ccc(Cl)c(Cl)c3)c2c1 | 200 (≈ 0.0696 µg/mL) | 200 (≈ 0.0696 µg/mL) | > 4 | 500 (≈ 0.174 µg/mL) | 14.4 (≈ 5.01 µg/mL)
3 | NNC(=O)c1ccncc1 | – | 146000 (≈ 20 µg/mL) | – | 72900 (≈ 10 µg/mL) | 2.3 (≈ 0.315 µg/mL)
4 | COc1ccc2nc(C)cc(OCc3ccc(C(C)C)cc3)c2c1 | 500 (≈ 0.161 µg/mL) | 200 (≈ 0.0643 µg/mL) | > 4 | 1000 (≈ 0.321 µg/mL) | 7.8 (≈ 2.51 µg/mL)
5 | CO[C@H]1/C=C/O[C@@]2(C)Oc3c(C)c(O)c4c(O)c(c(/C=N/N5CCN(C)CC5)c(O)c4c3C2=O)NC(=O)/C(C)=C\C=C\[C@H](C)[C@H](O)[C@@H](C)[C@@H](O)[C@@H](C)[C@H](OC(C)=O)[C@@H]1C | > 48600 | 12200 (≈ 10 µg/mL) | – | > 48600 | –
6 | COc1ccc2nc(C)cc(OCC(=O)c3ccccc3)c2c1 | 2000 (≈ 0.615 µg/mL) | 1000 (≈ 0.307 µg/mL) | > 4 | 2000 (≈ 0.615 µg/mL) | 32.5 (≈ 9.99 µg/mL)
